Measured values from ChEMBL document CHEMBL1667846, “Optimization of a novel class of benzimidazole-based farnesoid X receptor (FXR) agonists to improve physicochemical and ADME properties” (Bioorg Med Chem Lett, 2011).
Converted amounts (≈) assume the structure as drawn.

Tests used:
[1] = Solubility of the compound in 0.05 M phosphate buffer at pH 6.5; type: physicochemical
[2] = Lipophilicity log D of the compound at pH 7.4; type: physicochemical; details: buffer
Outline: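 Lipophilicity measured as log D at pH 7.4.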

[3] = Cmax in Wistar rat at 2 mg/kg, iv or 5 mg/kg, po; type: ADME, organism-based; details: in vivo
Outline: (§1)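 Male C57BL/6 mice (4 mg/kg iv, 10 mg/kg po) and male Wistar rats (2 mg/kg iv, 5 mg/kg po), single doses. Oral vehicle was 7.5% gelatin in 0.62% aqueous NaCl. Intravenous vehicle was 30% N-methylpyrrolidinone in aqueous 100 mM TRIS buffer pH 8.5. Reported parameters were Cl, Cmax/dose, Vss, AUC/dose, t1/2 and oral bioavailability F.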

[4] = Volume of distribution at steady state in Wistar rat at 2 mg/kg, iv or 5 mg/kg, po; type: ADME, organism-based; details: in vivo, read-out: Vdss; outline: as §1
[5] = Oral bioavailability in C57BL/6 mouse at 4 mg/kg, iv or 10 mg/kg, po; type: ADME, organism-based; details: in vivo; outline: as §1
[6] = Volume of distribution at steady state in C57BL/6 mouse at 4 mg/kg, iv; type: ADME, organism-based; design: dose 4 mg/kg, route intravenous; details: in vivo, read-out: Vdss; outline: as §1
[7] = Cmax in C57BL/6 mouse at 4 mg/kg, iv or 10 mg/kg, po; type: ADME, organism-based; details: in vivo; outline: as §1
[8] = AUC in Wistar rat at 2 mg/kg, iv or 5 mg/kg, po; type: ADME, organism-based; details: plasma; outline: as §1
[9] = AUC in C57BL/6 mouse at 4 mg/kg, iv or 10 mg/kg, po; type: ADME, organism-based; details: plasma; outline: as §1
[10] = Oral bioavailability in Wistar rat at 2 mg/kg, iv or 5 mg/kg, po; type: ADME, organism-based; details: in vivo; outline: as §1

solubility [1] [µg/mL]	logD [2]	Structure (SMILES)	also measured
32 (≈ 59.5 µM)	2.83	Cc1cc(C(=O)O)ccc1NC(=O)[C@H](C1CCCCC1)n1c(-c2ccc(Cl)cc2)nc2cc(F)c(F)cc21	
115 (≈ 212 µM)	2.66	O=C(O)c1ccc(NC(=O)[C@H](C2CCCCC2)n2c(-c3ccc(Cl)cc3)nc3cc(F)c(F)cc32)c(F)c1	Cmax/dose [3]: 270 ng/mL; Vd [4]: 0.62 L/kg; bioavailability [5]: 33%; Vd [6]: 1.24 L/kg; Cmax/dose [7]: 205 ng/mL; AUC [8]: 3030 ng·h/mL; AUC [9]: 5430 ng·h/mL; bioavailability [10]: 59%
88 (≈ 168 µM)	3.06	O=C(O)c1ccc(NC(=O)[C@H](C2CCCCC2)n2c(-c3ccc(Cl)cc3)nc3cc(F)c(F)cc32)cc1	
< 1	> 4	O=C(NC1CCCCC1)[C@H](C1CCCCC1)n1c(-c2ccc(Cl)cc2)nc2cc(F)c(Cl)cc21	
< 1	> 4	O=C(NC1CCCCC1)[C@H](C1CCCCC1)n1c(-c2ccc(Cl)cc2)nc2cc(F)c(F)cc21	
17 (≈ 33.9 µM)	> 4	O=C(N[C@H]1CC[C@H](O)CC1)[C@H](C1CCCCC1)n1c(-c2ccc(Cl)cc2)nc2cc(F)c(F)cc21	
395 (≈ 745 µM)	2.49	O=C(N[C@H]1CC[C@H](C(=O)O)CC1)[C@H](C1CCCCC1)n1c(-c2ccc(Cl)cc2)nc2cc(F)c(F)cc21	
51 (≈ 91.3 µM)	2.98	O=C(O)c1ccc(NC(=O)[C@H](C2CCCCC2)n2c(-c3ccc(Cl)cc3)nc3cc(F)c(F)cc32)c(Cl)c1	
280 (≈ 468 µM)	2.32	O=C(Nc1ccc(OC2(C(=O)O)CC2)cc1F)[C@H](C1CCCCC1)n1c(-c2ccc(Cl)cc2)nc2cc(F)c(F)cc21	
490 (≈ 866 µM)	2.96	O=C(Nc1ccc(-c2nnn[nH]2)cc1F)[C@H](C1CCCCC1)n1c(-c2ccc(Cl)cc2)nc2cc(F)c(F)cc21	
175 (≈ 315 µM)	2.34	O=C(O)c1ccc(NC(=O)[C@H](C2CCCCC2)n2c(-c3ccc(Cl)cc3)nc3ccccc32)c(C(F)(F)F)c1	
465 (≈ 835 µM)	1.91	COc1ccc(-c2nc3cc(F)c(F)cc3n2[C@H](C(=O)N[C@H]2CC[C@H](C(=O)O)CC2)C2CCCCC2)c(OC)n1	
